In one test the target is Aldo-keto reductase family 1 member B1 (Bos taurus, UniProt P16116). The test can be described thus: Inhibition of bovine lens aldose reductase. Summed up: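 Enzyme purified from bovine lens by DE-52 ion exchange then Matrex Orange A affinity chromatography (0.93 U/mg) and kept at 4 °C in 10 mM sodium phosphate pH 7.0 with 2 mM DTT. At least five inhibitor concentrations (20–80% inhibition), each tested at least in triplicate. IC50 from one-site competition nonlinear fit; 95% CL.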
`COc1cccc(/C=C2\SC(=O)N(CC(O)(O)C(F)(F)F)C2=O)c1` came in with a concentration for half-maximal inhibition (IC50) of 23.3 µM.

Consider `O=C1S/C(=C\c2ccc(OCc3ccccc3)cc2)C(=O)N1CC(=O)C(F)(F)F`, for which the half-inhibitory concentration (IC50) was above 9 µM.

As for `O=C1S/C(=C\c2cccc(O)c2)C(=O)N1CC(=O)C(F)(F)F`, inhibition was half-maximal at 12.3 µM (IC50).

As to `COc1ccc(/C=C2\SC(=O)N(CC(=O)C(F)(F)F)C2=O)cc1`, half-maximal inhibition (IC50) was put at 17.4 µM.

`O=C1S/C(=C\c2ccc(Oc3ccccc3)cc2)C(=O)N1CC(=O)C(F)(F)F` returned a half-inhibitory concentration (IC50) of 8.3 µM.

Take `COc1cccc(/C=C2\SC(=O)N(CC(=O)C(F)(F)F)C2=O)c1`: the IC50 turned out to be 23.3 µM.

As to `O=C1S/C(=C\c2cccc(O)c2)C(=O)N1CC(O)(O)C(F)(F)F`, inhibition was half-maximal at 12.3 µM (IC50).

Compound `O=C1S/C(=C\c2ccc(O)cc2)C(=O)N1CC(O)(O)C(F)(F)F` yielded a concentration for half-maximal inhibition (IC50) of 3 µM.

`O=C1S/C(=C\c2ccc(OCc3ccccc3)cc2)C(=O)N1CC(O)(O)C(F)(F)F` registered an IC50 above 9 µM.

`O=C1S/C(=C\c2ccc(Oc3ccccc3)cc2)C(=O)N1CC(O)(O)C(F)(F)F`: the IC50 was determined as 8.3 µM.

In turn, `O=C1S/C(=C\c2ccc(O)cc2)C(=O)N1CC(=O)C(F)(F)F` yielded a concentration for half-maximal inhibition (IC50) of 3 µM.

Consider `COc1ccc(/C=C2\SC(=O)N(CC(O)(O)C(F)(F)F)C2=O)cc1`, for which inhibition was half-maximal at 17.4 µM (IC50).

For the next test, the target named is Aldo-keto reductase family 1 member B1 (Bos taurus) (UniProt P16116). The test can be described thus: Inhibition of bovine lens aldose reductase at 25 uM. Summed up:
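Bovine lens enzyme was purified by DE-52 and Matrex Orange A chromatography. Assay used glyceraldehyde as substrate in 0.25 M sodium phosphate pH 6.8, with 0.38 M ammonium sulfate, 0.11 mM NADPH and 0.5 mM EDTA. Inhibitor was added in DMSO, final 1% v/v. Read-out is NADPH oxidation, given as percent inhibition at a single concentration.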
Turning to `O=C1S/C(=C\c2cccc(Oc3ccccc3)c2)C(=O)N1CC(=O)C(F)(F)F`, the inhibition was determined as 64%.

`O=C1S/C(=C\c2ccc(-c3ccccc3)cc2)C(=O)N1CC(=O)C(F)(F)F` returned an inhibition of 45%.

On to `O=C1S/C(=C\c2cccc3ccccc23)C(=O)N1CC(O)(O)C(F)(F)F`, for which the inhibition turned out to be 52%.

In turn, `O=C1S/C(=C\c2ccc3ccccc3c2)C(=O)N1CC(=O)C(F)(F)F` had an inhibition of 59%.

Turning to `O=C1S/C(=C\c2cccc3ccccc23)C(=O)N1CC(=O)C(F)(F)F`, the inhibition turned out to be 52%.

In turn, `O=C1S/C(=C\c2ccc3ccccc3c2)C(=O)N1CC(O)(O)C(F)(F)F` showed an inhibition of 59%.

In turn, `O=C1S/C(=C\c2ccc(-c3ccccc3)cc2)C(=O)N1CC(O)(O)C(F)(F)F` showed an inhibition of 45%.

Compound `O=C1S/C(=C\c2cccc(Oc3ccccc3)c2)C(=O)N1CC(O)(O)C(F)(F)F` showed an inhibition of 64%.

As usually defined, the IC50 is the concentration needed to halve the response being measured. By inhibition is commonly meant how much of the control response was suppressed.
